Laboratory results as given in ChEMBL document CHEMBL3271979, “Inhibition of solid tumors by nitrosoureas. 1. Lewis lung carcinoma” (1977).
Activity calls are given as the source filed them. The rule behind the calls is not given here.

Legend:
[1] = Antitumor activity against mouse early Lewis lung carcinoma allografted in BDF1 mouse assessed as increase in host life span at 40 mg/kg, ip administered as single dose on 1 or 2 days post-tumor implantation; format: functional; conditions: route intraperitoneal
Method in brief: (§1)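 BDF1 mice (C57Blk/6 × DBA/2) implanted sc by trocar with ~40 mg Lewis lung tumor fragments from bacteriologically sterile donor tumors. Single ip dose on day 1 or 2, as a solution or suspension in water (CMC or gum acacia) or saline (HPC or Tween 80). Read-out is […]. Same-dose toxicity controls were run in nontumor-bearing mice.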

[2] = Antitumor activity against mouse advanced Lewis lung carcinoma allografted in BDF1 mouse assessed as increase in host life span at 60 mg/kg, ip administered as single dose on 7th day post-tumor implantation; format: functional; conditions: route intraperitoneal
Method in brief: (§2)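 BDF1 mice (C57Blk/6 × DBA/2) implanted sc by trocar with about 40 mg Lewis lung tumor fragments from bacteriologically sterile donors. Advanced-disease groups held tumors of about 400 mg by day 6-7, sized by caliper (w = ab²/2). Single ip injection on day 7, in water or saline vehicle, at or below the LD10 in normal mice. Tumors measured at least twice weekly.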

[3] = (§3) Antitumor activity against mouse early Lewis lung carcinoma allografted in ip dosed BDF1 mouse assessed as disease cure administered as single dose on 1 or 2 days post-tumor implantation measured for 80 days post-drug treatment; format: functional
Method in brief: (§4)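 BDF1 mice implanted sc by trocar with ~40 mg Lewis lung fragments from sterile donor tumors. A single ip dose was given on day 1 or 2 after implant, in water or saline vehicle. Cures were scored in animals observed for at least 80 days after treatment. Drug-toxicity controls were matched non-tumor-bearing mice monitored for body weight and deaths.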

Mus musculus [4] = experiment: Antitumor activity against mouse advanced Lewis lung carcinoma allografted in BDF1 mouse assessed as disease cure at 60 mg/kg, ip administered as single dose on 7th day post-tumor implantation measured for 80 days post-drug treatment; format: functional, organism-based; design: dose 60 mg/kg
Method in brief: (§5)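 BDF1 mice (C57Blk/6 × DBA/2) implanted sc by trocar with Lewis lung tumor fragments of about 40 mg, taken only from bacteriologically sterile donor tumors. Mice bearing tumors of about 400 mg (day 6-7) were selected. Each received a single ip dose on day 7, at or below the LD10 in normal mice. Groups were of 10 mice. Tumor weight was taken from calipers as w = ab²/2, measured at least twice weekly. Matched non-tumor mice served as toxicity controls.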

Mus musculus [5] = experiment: Antitumor activity against mouse advanced Lewis lung carcinoma allografted in BDF1 mouse assessed as disease cure at 40 mg/kg, ip administered as single dose on 7th day post-tumor implantation measured for 80 days post-drug treatment; format: functional, organism-based; design: dose 40 mg/kg; method in brief: as §2
[6] = Antitumor activity against mouse advanced Lewis lung carcinoma allografted in BDF1 mouse assessed as increase in host life span at 40 mg/kg, ip administered as single dose on 7th day post-tumor implantation; format: functional; conditions: route intraperitoneal; method in brief: as §2
[7] = Antitumor activity against mouse early Lewis lung carcinoma allografted in BDF1 mouse assessed as time delay in tumor growth at 60 mg/kg, ip administered as single dose on 1 or 2 days post-tumor implantation; format: functional; conditions: route intraperitoneal
Method in brief: (§6)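 BDF1 mice (C57Blk/6 × DBA/2) implanted sc by trocar with ~40 mg Lewis lung tumor fragments from bacteriologically sterile donors. A single ip dose was given on day 1 or 2, as a solution or suspension in water or saline with suspending agent, at ≤0.5 ml. Tumors were measured by caliper at least twice weekly, with weight = ab²/2. Delay was taken as the days for the tumor to reach 1 g.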

Mus musculus [8] = experiment: Antitumor activity against mouse advanced Lewis lung carcinoma allografted in ip dosed BDF1 mouse assessed as complete regression of established tumor administered as single dose on day 6 or 7 post-tumor implantation; format: functional, organism-based; method in brief: as §5
Mus musculus [9] = experiment: Antitumor activity against mouse advanced Lewis lung carcinoma allografted in ip dosed BDF1 mouse assessed as disease cure administered as single dose on day 6 or 7 post-tumor implantation; format: functional, organism-based; method in brief: as §5
[10] = Antitumor activity against mouse early Lewis lung carcinoma allografted in BDF1 mouse assessed as time delay in tumor growth at 40 mg/kg, ip administered as single dose on 1 or 2 days post-tumor implantation; format: functional; conditions: route intraperitoneal; method in brief: as §6
Mus musculus [11] = experiment: Antitumor activity against mouse advanced Lewis lung carcinoma allografted in BDF1 mouse assessed as complete regression of established tumor at 60 mg/kg, ip administered as single dose on 7th day post-tumor implantation; format: functional, organism-based; design: dose 60 mg/kg; method in brief: as §5
[12] = Antitumor activity against mouse advanced Lewis lung carcinoma allografted in ip dosed BDF1 mouse assessed as increase in host lifespan administered as single dose on day 6 or 7 post-tumor implantation; format: functional
Method in brief: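 Advanced Lewis lung model: about 40 mg fragments implanted sc by trocar into BDF1 mice, and mice with tumors of about 400 mg (day 6-7) selected. Tumor weight from calipers, w = ab²/2. Agent given as one ip dose in distilled water or physiological saline. Nontumor-bearing mice received matching doses as toxicity controls.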

[13] = Ratio of ED50 for antitumor activity against mouse L1210 cells allografted in ip dosed mouse to LD10 for mouse
Mus musculus [14] = experiment: Antitumor activity against mouse advanced Lewis lung carcinoma allografted in BDF1 mouse assessed as complete regression of established tumor at 40 mg/kg, ip administered as single dose on 7th day post-tumor implantation; format: functional, organism-based; design: dose 40 mg/kg; method in brief: as §5
[15] = Antitumor activity against mouse early Lewis lung carcinoma allografted in BDF1 mouse assessed as increase in host life span at 60 mg/kg, ip administered as single dose on 1 or 2 days post-tumor implantation; format: functional; conditions: route intraperitoneal; method in brief: as §1
Mus musculus [16] = experiment: Antitumor activity against mouse advanced Lewis lung carcinoma allografted in BDF1 mouse assessed as complete regression of established tumor at 13 mg/kg, ip administered as single dose on 7th day post-tumor implantation; format: functional, organism-based; design: dose 13 mg/kg; method in brief: as §2
Mus musculus [17] = experiment: as §3; format: functional; method in brief: as §4
Mus musculus [18] = experiment: Antitumor activity against mouse early Lewis lung carcinoma allografted in ip dosed BDF1 mouse administered as single dose on 1 or 2 days post-tumor implantation measured for 80 days post-drug treatment; format: functional, organism-based; method in brief: as §4
Mus musculus [19] = experiment: Antitumor activity against mouse advanced Lewis lung carcinoma allografted in BDF1 mouse assessed as disease cure at 13 mg/kg, ip administered as single dose on 7th day post-tumor implantation measured for 80 days post-drug treatment; format: functional, organism-based; design: dose 13 mg/kg; method in brief: as §2
[20] = Antitumor activity against mouse advanced Lewis lung carcinoma allografted in BDF1 mouse assessed as increase in host life span at 13 mg/kg, ip administered as single dose on 7th day post-tumor implantation; format: functional; conditions: route intraperitoneal; method in brief: as §2
[21] = Antitumor activity against mouse advanced Lewis lung carcinoma allografted in BDF1 mouse assessed as increase in host life span at 36 mg/kg, ip administered as single dose on 7th day post-tumor implantation; format: functional; conditions: route intraperitoneal; method in brief: as §2
[22] = Antitumor activity against mouse advanced Lewis lung carcinoma allografted in BDF1 mouse assessed as increase in host life span at 54 mg/kg, ip administered as single dose on 7th day post-tumor implantation; format: functional; conditions: route intraperitoneal; method in brief: as §2
Mus musculus [23] = experiment: Antitumor activity against mouse advanced Lewis lung carcinoma allografted in BDF1 mouse assessed as disease cure at 36 mg/kg, ip administered as single dose on 7th day post-tumor implantation measured for 80 days post-drug treatment; format: functional, organism-based; design: dose 36 mg/kg; method in brief: as §5
Mus musculus [24] = experiment: Antitumor activity against mouse advanced Lewis lung carcinoma allografted in BDF1 mouse assessed as disease cure at 54 mg/kg, ip administered as single dose on 7th day post-tumor implantation measured for 80 days post-drug treatment; format: functional, organism-based; design: dose 54 mg/kg; method in brief: as §5

SMILES: O=NN(CCCl)C(=O)N[C@H]1CC[C@H](CCl)CC1
- ILS at 40 mg/kg [1]: 74%
- ILS at 60 mg/kg [2]: 109%
- Activity [3]: 10%
- Activity (Mus musculus [4]): inactive
- Activity (Mus musculus [5]): inactive
- ILS at 40 mg/kg [6]: 51%
- Time [7]: 4.3 days
- inhibition (Mus musculus [8]): inactive
- Activity (Mus musculus [9]): inactive
- Time [10]: 5.2 days
- inhibition (Mus musculus [11]): inactive
- ILS [12]: >25%
- Ratio [13]: 0.6
- inhibition (Mus musculus [14]): inactive
- ILS at 60 mg/kg [15]: 87%

SMILES: O=NN(CCCl)C(=O)N[C@H]1C(O)O[C@H](CO)[C@@H](O)[C@@H]1O (stereo not given in full) [CHLOROZOTOCIN]
- inhibition (Mus musculus [16]): inactive
- Activity (Mus musculus [17]): inactive
- inhibition (Mus musculus [8]): inactive
- Activity (Mus musculus [9]): inactive
- Activity (Mus musculus [18]): inactive
- ILS [12]: >25%
- Activity (Mus musculus [19]): inactive
- Ratio [13]: 0.4
- ILS at 13 mg/kg [20]: 25%

SMILES: COC(=O)[C@H]1CC[C@@H](NC(=O)N(CCCl)N=O)CC1
- inhibition (Mus musculus [8]): Active
- Activity (Mus musculus [9]): inactive
- ILS at 36 mg/kg [21]: 120%
- ILS at 54 mg/kg [22]: 100%
- Activity (Mus musculus [23]): inactive
- Activity (Mus musculus [24]): inactive
